Test results as given in the EternaBench riboswitch data.

Tested on: MS2 coat protein
Assay: apparent Kd, MS2 coat protein; higher = weaker binding; RNA-MaP array; theophylline 2 mM where present
Method in brief: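 Designs were transcribed by stalled E. coli RNA polymerase on Illumina sequencing-chip clusters. They were titrated with SNAP-549-labelled MS2 coat protein from 0.7 or 1.5 nM, doubling to 3 µM, without and then with constant ligand. Buffer: 100 mM Tris-HCl pH 7.5, 80 mM KCl, 4 mM MgCl2, BSA, DTT, yeast tRNA, Tween-20. Green signal was normalised to red-channel RNA signal and control-cluster median Fmax. Apparent Kd is the median of filtered per-cluster binding-curve fits.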

[1] = designed as: OFF switch for theophylline, no ligand
[2] = ligand present: theophylline, designed as: OFF switch for theophylline
[3] = designed as: ON switch for theophylline, no ligand
[4] = ligand present: theophylline, designed as: ON switch for theophylline

Sequence	apparent Kd [1]	apparent Kd [2]	apparent Kd [3]	apparent Kd [4]
UACAUGAGGAUCACCCAUGUAUGAAUGGAUACCAGAUAAAAUAAGGUCCCUUGGCAGCUAGUGAAUCGAGGGUGGGUAUCAUGAU	11.2 nM	10.3 nM	–	–
CCUCGACAUGAGGAUCACCCAUGUAGAGAUACCAGCCUGUGAGAUGGCCCUUGGCAGCUCAUAUAGGGUACAGGAGUCGUUUUGA	23.2 nM	85.1 nM	–	–
AGCCUAUUACAUGAGGAUCACCCAUGUGAUACCAGUCAGGAAACUGACCCUUGGCAGCGCAUGAGGAUCACCCAUGCGCUAGGCA	10.1 nM	10.2 nM	–	–
AUAUGGCGAGAUGAUACCAGACACAUGAGGAUCACCCAUGUUGAUGGUAAGUCUGCAUAUGUCCCUUGGCAGCAUAGCGACAUAU	8.27 nM	20.8 nM	–	–
GAUGAACUAUAUGAUACCAGACAACAUGAGGAUCACCCAUGUGAAUGUCGUCCUCUGCCUGUCCCUUGGCAGCGUAUAGUUUAUC	29.6 nM	177 nM	–	–
GCACCAGGUACGGAUACCAGCUGCCCGAGAUACAUGAGGAUCACCCAUGUGACCUGGUUUAGCCCUUGGCAGCUGUACCUGGUGC	–	–	13.6 nM	9.99 nM
GAUGAACUAUGUGAUACCAGACAACAUGAGGAUCACCCAUGUGCGCGUCGUCCUCUGCCUGUCCCUUGGCAGCGUAUAGUUUAUC	60.3 nM	124 nM	–	–
GGAAUAACGAUUGAUACCAGCAUGUUAACAUGAGGAUCACCCAUGUUAAGGAUAACAUAAUGCCCUUGGCAGCAACGGAAACCCG	–	–	21.3 nM	12.9 nM
AGAACAAAACUAAAUAAACAACUGGGUGAUACCAGCACAUGUGCGUGCCCUUGGCAGCAUCCGGCCACAUGAGGAUCACCCAUGU	–	–	74 nM	155 nM
ACAUCCAGAUUAAUCGUGGGCAUACUCGAUACCAGUAUUUUAACCUACCCUUGGCAGCGACAUGAGGAUCACCCAUGUGAGAUGA	22.8 nM	30 nM	–	–
GAUGAACUAUUUGAUACCAGACUACAUGAGGAUCACCCAUGUGUGUUUAUACUUCUGUCAGUCCCUUGGCAGCAAAUAGUUUAUC	62.5 nM	106 nM	–	–
CGAUCUUUCGAAAGAAGGAUCUUGUCUGAUACCAGAGACGAAAGUCUCCCUUGGCAGCAGUGCCAACAUGAGGAUCACCCAUGUU	–	–	14.5 nM	14.8 nM
UUUACAUGAGGAUCACCCAUGUUCCAUGAUACCAGACAUGAAAAUGUCCCUUGGCAGCAUGAAUGAUUCAUAGGAUAAUUAUGGG	–	–	98.7 nM	52.9 nM
UAUACAUGAGGAUCACCCAUGUGCCAUGAUACCAGACAUGAAAAUGUCCCUUGGCAGCAUGGGAAAUGUAUAGCGGGAAACCCGA	–	–	72.6 nM	704 nM
AAGGGAGAAUCAGAUACCAGAGUAAGAUGGCAUGAUAAUUACAUGAGGAUCACCCAUGUACUCCCUUGGCAGCUGACAAUAUAUU	10.2 nM	12.2 nM	–	–
GAGCUGAUGUAGAGAUUAUAUAAAAGAGAUACCAGUACAGAAAUGUACCCUUGGCAGCUCAACUUUACAUGAGGAUCACCCAUGU	14.8 nM	17.5 nM	–	–
ACUUUGUCGGGUGAUACCAGCCUCGGCACAUCUCGUGCCGAACAUGAGGAUCACCCAUGUGGCCCUUGGCAGCACAUGACAACUC	–	–	375 nM	67 nM
AGUAAUCUAAGAGAUACCAGACGGUAUAUAACAUGAGGAUCACCCAUGUUUUGGGUGUACGUCCCUUGGCAGCUCAAAAUGAUAA	–	–	230 nM	115 nM
CAUGGGUGGUAUCACCCAUCCAUAGGUGAUACCAGCAUCGAAAGAUGCCCUUGGCAGCACCAACAUGAGGAUCACCCAUGUAAUA	–	–	264 nM	202 nM
UUUACAUGAGGAUCACCCAUGUGCCAUGAUACCAGACAUGAAAAUGUCCCUUGGCAGCAUGAAGGUACCUCAUCGGGAAACCGAA	–	–	134 nM	247 nM
UCAUAUUAGAUAGAUGUAAGGUAUCAUGAUACCAGUAGAUAAUUAUACCCUUGGCAGCAUAACAUGAGGAUCACCCAUGUACAUG	21.3 nM	20.9 nM	–	–
GAUGAACUAUAUGAUACCAGACAACAUGAGGAUCACCCAUGUGUAUGUCGUCCUCUGCCUGUCCCUUGGCAGCGUAUAGUUUAUC	32.4 nM	193 nM	–	–
